{"source": "ChEMBL document CHEMBL4364323", "about": "“Synthesis and biological evaluation of moxifloxacin-acetyl-1,2,3-1H-triazole-methylene-isatin hybrids as potential anti-tubercular agents against both drug-susceptible and drug-resistant Mycobacterium tuberculosis strains” (Eur J Med Chem, 2019)", "key": {"[1]": {"tested_on": "Mycobacterium tuberculosis", "assay": "Antimycobacterial activity against Mycobacterium tuberculosis H37Rv incubated for 7 days by rapid direct susceptibility test", "format": "functional", "conditions": "168 h", "procedure,_shortened": "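Two-fold compound dilutions were mixed with MTB suspension containing 4×10 -3 mg cells per well and incubated at 37 °C in a wet box. MIC was read from the quantity and state of cells in each well under a continuous visual high-magnification system and was re-determined 7 days later.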"}, "[2]": {"assay": "Cytotoxicity against African green monkey Vero cells incubated for 72 hrs by MTT assay", "format": "cell-based", "conditions": "chlorocebus sabaeus", "procedure,_shortened": "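Compounds were dissolved in DMSO and tested at 128 to 4 μg/mL. VERO cells were grown in MEM with Earle's salts plus 10% FBS at 37 °C, 5% CO2, seeded at 1×10^4 cells/well and allowed to recover 24 h. Cells were then exposed to compound or drug-free medium for 72 h. Viability was read by MTT, and CC50 was calculated by Bliss analysis.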"}, "[3]": {"assay": "Selectivity index, ratio of CC50 for African green monkey Vero cells to MIC for Mycobacterium tuberculosis H37Rv", "format": "toxicity", "conditions": "read-out: Selectivity Index"}, "[4]": {"biological_target": "DNA gyrase subunit A/DNA gyrase subunit B (Mycobacterium tuberculosis (strain ATCC 25618 / H37Rv), UniProt P9WG45+P9WG47)", "sequence (P9WG45 whole entry)": "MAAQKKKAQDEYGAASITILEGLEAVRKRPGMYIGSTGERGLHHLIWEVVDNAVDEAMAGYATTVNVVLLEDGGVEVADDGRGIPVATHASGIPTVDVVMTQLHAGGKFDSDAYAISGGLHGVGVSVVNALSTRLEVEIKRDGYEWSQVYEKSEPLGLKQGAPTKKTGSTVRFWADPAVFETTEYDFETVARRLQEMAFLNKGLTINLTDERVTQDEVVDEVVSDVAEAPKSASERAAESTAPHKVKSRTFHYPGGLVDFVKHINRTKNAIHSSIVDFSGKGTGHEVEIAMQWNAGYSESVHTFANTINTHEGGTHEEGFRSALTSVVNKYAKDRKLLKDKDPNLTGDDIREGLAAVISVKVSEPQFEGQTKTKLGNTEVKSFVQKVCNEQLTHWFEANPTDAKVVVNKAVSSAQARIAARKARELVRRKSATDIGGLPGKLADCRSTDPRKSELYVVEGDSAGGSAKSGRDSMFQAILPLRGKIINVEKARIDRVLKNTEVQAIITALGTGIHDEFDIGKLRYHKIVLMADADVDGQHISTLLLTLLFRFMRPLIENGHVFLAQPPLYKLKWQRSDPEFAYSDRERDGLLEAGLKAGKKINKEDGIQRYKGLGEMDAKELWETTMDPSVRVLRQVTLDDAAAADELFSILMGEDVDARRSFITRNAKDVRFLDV", "sequence (P9WG47 whole entry)": "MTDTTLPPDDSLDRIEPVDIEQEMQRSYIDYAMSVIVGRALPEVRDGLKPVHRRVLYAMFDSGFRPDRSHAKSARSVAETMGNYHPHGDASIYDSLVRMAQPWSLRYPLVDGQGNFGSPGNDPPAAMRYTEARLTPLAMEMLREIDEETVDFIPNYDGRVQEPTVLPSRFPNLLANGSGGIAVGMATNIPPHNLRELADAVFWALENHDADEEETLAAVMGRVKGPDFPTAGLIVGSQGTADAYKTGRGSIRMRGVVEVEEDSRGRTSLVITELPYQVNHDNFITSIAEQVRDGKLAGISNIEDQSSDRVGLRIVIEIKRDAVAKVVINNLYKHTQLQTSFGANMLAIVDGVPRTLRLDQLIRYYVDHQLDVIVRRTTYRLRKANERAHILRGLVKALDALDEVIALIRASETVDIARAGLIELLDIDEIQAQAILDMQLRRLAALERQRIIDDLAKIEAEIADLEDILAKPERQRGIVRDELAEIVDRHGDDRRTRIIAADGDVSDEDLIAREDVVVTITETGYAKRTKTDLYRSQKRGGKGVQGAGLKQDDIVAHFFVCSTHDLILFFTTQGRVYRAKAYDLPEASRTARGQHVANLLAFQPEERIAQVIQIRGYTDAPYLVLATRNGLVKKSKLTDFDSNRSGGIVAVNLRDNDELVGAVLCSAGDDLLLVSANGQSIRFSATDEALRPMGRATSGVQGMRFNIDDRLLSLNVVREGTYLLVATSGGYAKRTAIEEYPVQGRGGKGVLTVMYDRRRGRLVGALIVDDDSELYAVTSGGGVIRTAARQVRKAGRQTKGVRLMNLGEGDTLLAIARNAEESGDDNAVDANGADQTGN", "assay": "Inhibition of Mycobacterium tuberculosis DNA gyrase", "format": "protein-complex assay"}, "[5]": {"assay": "Cmax in SPF ICR mouse at 100 mg/kg, sc", "format": "ADME, organism-based", "design": "dose 100 mg/kg, route subcutaneous", "conditions": "in vivo", "procedure,_shortened": "(§1)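 Female SPF ICR mice (20-25 g) dosed once at 100 mg/kg by subcutaneous injection. Plasma concentration-time data were collected. Cmax, Tmax, t1/2 and AUC0-inf were taken directly from the experimental data.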"}, "[6]": {"assay": "Half life in SPF ICR mouse at 100 mg/kg, sc", "format": "ADME, organism-based", "conditions": "in vivo"}, "[7]": {"assay": "Tmax in SPF ICR mouse at 100 mg/kg, sc", "format": "ADME, organism-based", "conditions": "in vivo", "procedure,_shortened": "as §1"}, "[8]": {"assay": "AUC (0 to infinity) in SPF ICR mouse at 100 mg/kg, sc", "format": "ADME, organism-based", "design": "dose 100 mg/kg, route subcutaneous, time infinity", "conditions": "in vivo", "procedure,_shortened": "as §1"}, "CHO": {"tested_on": "CHO", "assay": "Cytotoxicity against CHO cells assessed as slight change in cell viability at 128 to 4 ug/ml", "format": "cell-based, Cricetulus griseus", "conditions": "chinese hamster"}}, "data": [{"smiles": "CO/N=C1/C(=O)N(Cc2cn(CC(=O)N3CCC[C@@H]4CN(c5c(F)cc6c(=O)c(C(=O)O)cn(C7CC7)c6c5OC)C[C@@H]43)nn2)c2ccccc21", "values": [{"measurement": "MIC", "setting": "[1]", "result": 0.5, "unit": "µg/mL"}, {"measurement": "CC50 at 72 h", "setting": "[2]", "result": 128, "unit": "µg/mL"}, {"measurement": "selectivity ratio", "setting": "[3]", "result": 256}, {"measurement": "IC50", "setting": "[4]", "result": 8.59, "unit": "µM"}, {"measurement": "Cmax", "setting": "[5]", "result": 3250, "unit": "ng/mL"}, {"measurement": "half-life", "setting": "[6]", "result": 186, "unit": "min"}, {"measurement": "Tmax", "setting": "[7]", "result": 39, "unit": "min"}, {"measurement": "AUC(0-inf)", "setting": "[8]", "result": 6440, "unit": "ng·h/mL"}, {"measurement": "Activity", "setting": "CHO", "result": "Toxic"}]}, {"smiles": "COc1c(N2C[C@H]3CCCN(C(=O)Cn4cc(CN5C(=O)/C(=N/NC(N)=S)c6ccccc65)nn4)[C@H]3C2)c(F)cc2c(=O)c(C(=O)O)cn(C3CC3)c12", "values": [{"measurement": "MIC", "setting": "[1]", "result": 0.12, "unit": "µg/mL"}, {"measurement": "CC50 at 72 h", "setting": "[2]", "result": 16, "unit": "µg/mL"}, {"measurement": "selectivity ratio", "setting": "[3]", "result": 128}, {"measurement": "IC50", "setting": "[4]", "result": 6.73, "unit": "µM"}, {"measurement": "Cmax", "setting": "[5]", "result": 1400, "unit": "ng/mL"}, {"measurement": "half-life", "setting": "[6]", "result": 258, "unit": "min"}, {"measurement": "Tmax", "setting": "[7]", "result": 52, "unit": "min"}, {"measurement": "AUC(0-inf)", "setting": "[8]", "result": 3270, "unit": "ng·h/mL"}, {"measurement": "Activity", "setting": "CHO", "result": "Toxic"}]}, {"smiles": "COc1c(N2C[C@H]3CCCN(C(=O)Cn4cc(CN5C(=O)/C(=N/NC(N)=S)c6cc(F)ccc65)nn4)[C@H]3C2)c(F)cc2c(=O)c(C(=O)O)cn(C3CC3)c12", "values": [{"measurement": "MIC", "setting": "[1]", "result": 0.25, "unit": "µg/mL"}, {"measurement": "CC50 at 72 h", "setting": "[2]", "result": 8, "unit": "µg/mL"}, {"measurement": "selectivity ratio", "setting": "[3]", "result": 32}, {"measurement": "IC50", "setting": "[4]", "result": 10.5, "unit": "µM"}]}, {"smiles": "CO/N=C1/C(=O)N(Cc2cn(CC(=O)N3CCC[C@@H]4CN(c5c(F)cc6c(=O)c(C(=O)O)cn(C7CC7)c6c5OC)C[C@@H]43)nn2)c2ccc(F)cc21", "values": [{"measurement": "MIC", "setting": "[1]", "result": 1, "unit": "µg/mL"}, {"measurement": "CC50 at 72 h", "setting": "[2]", "result": 32, "unit": "µg/mL"}, {"measurement": "selectivity ratio", "setting": "[3]", "result": 32}]}, {"smiles": "COc1c(N2C[C@H]3CCCN(C(=O)Cn4cc(CN5C(=O)C(=O)c6cc(F)ccc65)nn4)[C@H]3C2)c(F)cc2c(=O)c(C(=O)O)cn(C3CC3)c12", "values": [{"measurement": "MIC", "setting": "[1]", "result": 1, "unit": "µg/mL"}, {"measurement": "CC50 at 72 h", "setting": "[2]", "result": 16, "unit": "µg/mL"}, {"measurement": "selectivity ratio", "setting": "[3]", "result": 16}]}, {"smiles": "COc1c(N2C[C@H]3CCCN(C(=O)Cn4cc(CN5C(=O)/C(=N/O)c6ccccc65)nn4)[C@H]3C2)c(F)cc2c(=O)c(C(=O)O)cn(C3CC3)c12", "values": [{"measurement": "MIC", "setting": "[1]", "result": 1, "unit": "µg/mL"}, {"measurement": "CC50 at 72 h", "setting": "[2]", "result": 32, "unit": "µg/mL"}, {"measurement": "selectivity ratio", "setting": "[3]", "result": 32}]}, {"smiles": "COc1c(N2C[C@H]3CCCN(C(=O)Cn4cc(CN5C(=O)/C(=N/O)c6cc(F)ccc65)nn4)[C@H]3C2)c(F)cc2c(=O)c(C(=O)O)cn(C3CC3)c12", "values": [{"measurement": "MIC", "setting": "[1]", "result": 2, "unit": "µg/mL"}, {"measurement": "CC50 at 72 h", "setting": "[2]", "result": 16, "unit": "µg/mL"}, {"measurement": "selectivity ratio", "setting": "[3]", "result": 8}]}, {"smiles": "COc1c(N2C[C@H]3CCCN(C(=O)Cn4cc(CN5C(=O)C(=O)c6cccc(F)c65)nn4)[C@H]3C2)c(F)cc2c(=O)c(C(=O)O)cn(C3CC3)c12", "values": [{"measurement": "MIC", "setting": "[1]", "result": 8, "unit": "µg/mL"}, {"measurement": "CC50 at 72 h", "setting": "[2]", "result": 32, "unit": "µg/mL"}, {"measurement": "selectivity ratio", "setting": "[3]", "result": 4}]}, {"smiles": "CO/N=C1/C(=O)N(Cc2cn(CC(=O)N3CCC[C@@H]4CN(c5c(F)cc6c(=O)c(C(=O)O)cn(C7CC7)c6c5OC)C[C@@H]43)nn2)c2c(F)cccc21", "values": [{"measurement": "MIC", "setting": "[1]", "result": 16, "unit": "µg/mL"}, {"measurement": "CC50 at 72 h", "setting": "[2]", "result": 16, "unit": "µg/mL"}, {"measurement": "selectivity ratio", "setting": "[3]", "result": 1}]}, {"smiles": "COc1c(N2C[C@H]3CCCN(C(=O)Cn4cc(CN5C(=O)/C(=N/O)c6cccc(F)c65)nn4)[C@H]3C2)c(F)cc2c(=O)c(C(=O)O)cn(C3CC3)c12", "values": [{"measurement": "MIC", "setting": "[1]", "result": 16, "unit": "µg/mL"}, {"measurement": "CC50 at 72 h", "setting": "[2]", "result": 16, "unit": "µg/mL"}, {"measurement": "selectivity ratio", "setting": "[3]", "result": 1}]}, {"smiles": "COc1c(N2C[C@H]3CCCN(C(=O)Cn4cc(CN5C(=O)C(=O)c6ccccc65)nn4)[C@H]3C2)c(F)cc2c(=O)c(C(=O)O)cn(C3CC3)c12", "values": [{"measurement": "MIC", "setting": "[1]", "result": 0.25, "unit": "µg/mL"}, {"measurement": "CC50 at 72 h", "setting": "[2]", "result": 32, "unit": "µg/mL"}, {"measurement": "selectivity ratio", "setting": "[3]", "result": 128}, {"measurement": "IC50", "setting": "[4]", "result": 5.97, "unit": "µM"}]}, {"smiles": "COc1c(N2C[C@H]3CCCN(C(=O)Cn4cc(CN5C(=O)/C(=N/NC(N)=S)c6cccc(F)c65)nn4)[C@H]3C2)c(F)cc2c(=O)c(C(=O)O)cn(C3CC3)c12", "values": [{"measurement": "MIC", "setting": "[1]", "result": 8, "unit": "µg/mL"}, {"measurement": "CC50 at 72 h", "setting": "[2]", "result": 8, "unit": "µg/mL"}, {"measurement": "selectivity ratio", "setting": "[3]", "result": 1}]}, {"smiles": "CO/N=C1/C(=O)N(Cc2cn(CC(=O)N3CCC[C@@H]4CN(c5c(F)cc6c(=O)c(C(=O)O)cn(C7CC7)c6c5OC)C[C@@H]43)nn2)c2ccc(C)cc21", "values": [{"measurement": "MIC", "setting": "[1]", "result": 4, "unit": "µg/mL"}, {"measurement": "CC50 at 72 h", "setting": "[2]", "result": 64, "unit": "µg/mL"}, {"measurement": "selectivity ratio", "setting": "[3]", "result": 16}]}, {"smiles": "COc1c(N2C[C@H]3CCCN(C(=O)Cn4cc(CN5C(=O)C(=O)c6cc(C)ccc65)nn4)[C@H]3C2)c(F)cc2c(=O)c(C(=O)O)cn(C3CC3)c12", "values": [{"measurement": "MIC", "setting": "[1]", "result": 2, "unit": "µg/mL"}, {"measurement": "CC50 at 72 h", "setting": "[2]", "result": 64, "unit": "µg/mL"}, {"measurement": "selectivity ratio", "setting": "[3]", "result": 32}]}, {"smiles": "COc1c(N2CCNC(C)C2)c(F)cc2c(=O)c(C(=O)O)cn(C3CC3)c12", "note": "(centres undefined) [GATIFLOXACIN]", "values": [{"measurement": "MIC", "setting": "[1]", "result": 0.5, "unit": "µg/mL"}, {"measurement": "CC50 at 72 h", "setting": "[2]", "result": 64, "unit": "µg/mL"}, {"measurement": "selectivity ratio", "setting": "[3]", "result": 128}, {"measurement": "IC50", "setting": "[4]", "result": 13.3, "unit": "µM"}]}, {"smiles": "NNC(=O)c1ccncc1", "note": "[ISONIAZID]", "values": [{"measurement": "MIC", "setting": "[1]", "result": 0.12, "unit": "µg/mL"}, {"measurement": "selectivity ratio", "setting": "[3]", "result": 1024}]}, {"smiles": "COc1c(N2C[C@@H]3CCCN[C@@H]3C2)c(F)cc2c(=O)c(C(=O)O)cn(C3CC3)c12", "note": "[MOXIFLOXACIN]", "values": [{"measurement": "MIC", "setting": "[1]", "result": 0.12, "unit": "µg/mL"}, {"measurement": "Cmax", "setting": "[5]", "result": 10800, "unit": "ng/mL"}, {"measurement": "Tmax", "setting": "[7]", "result": 27, "unit": "min"}, {"measurement": "AUC(0-inf)", "setting": "[8]", "result": 19200, "unit": "ng·h/mL"}]}, {"smiles": "CO[C@H]1/C=C/O[C@@]2(C)Oc3c(C)c(O)c4c(O)c(c(/C=N/N5CCN(C)CC5)c(O)c4c3C2=O)NC(=O)/C(C)=C\\C=C\\[C@H](C)[C@H](O)[C@@H](C)[C@@H](O)[C@@H](C)[C@H](OC(C)=O)[C@@H]1C", "note": "[RIFAMPIN]", "values": [{"measurement": "MIC", "setting": "[1]", "result": 0.06, "unit": "µg/mL"}, {"measurement": "CC50 at 72 h", "setting": "[2]", "result": "> 128", "unit": "µg/mL"}, {"measurement": "selectivity ratio", "setting": "[3]", "result": "> 512"}]}]}
